{"source": "ChEMBL document CHEMBL1152867", "about": "“Targeting QseC signaling and virulence for antibiotic development” (Science, 2008)", "key": {"[1]": {"biological_target": "Beta-1 adrenergic receptor (Homo sapiens) (UniProt P08588)", "sequence (P08588 whole entry, looked up)": "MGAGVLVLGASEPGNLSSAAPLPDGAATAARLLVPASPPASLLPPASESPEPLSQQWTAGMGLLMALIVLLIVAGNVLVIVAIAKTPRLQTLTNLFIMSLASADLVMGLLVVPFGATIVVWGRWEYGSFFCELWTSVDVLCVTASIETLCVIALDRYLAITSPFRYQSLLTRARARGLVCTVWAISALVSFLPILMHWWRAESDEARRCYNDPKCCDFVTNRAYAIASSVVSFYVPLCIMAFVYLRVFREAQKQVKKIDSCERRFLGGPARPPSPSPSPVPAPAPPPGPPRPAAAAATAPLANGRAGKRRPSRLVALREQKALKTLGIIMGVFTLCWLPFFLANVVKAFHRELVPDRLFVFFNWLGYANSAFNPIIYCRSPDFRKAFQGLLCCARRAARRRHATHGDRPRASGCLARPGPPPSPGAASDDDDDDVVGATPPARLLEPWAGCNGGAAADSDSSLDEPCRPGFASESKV", "assay": "Activation of human beta-1-adrenergic receptor expressed in HEK293 cells assessed as cAMP release at 5 uM", "format": "functional, cell-based", "outline": "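Live HEK293 cells carried an EPAC-based cAMP BRET reporter and expressed endogenous β2 or exogenous β1 or β3 adrenergic receptors. Cells were exposed to test compound alone at 5 μM. Values are means of triplicates, representative of 3 experiments.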"}, "Escherichia coli [2]": {"system": "Escherichia coli", "assay": "Inhibition of [3H]norepinephrine binding to Escherichia coli Qsec at 5 pM by liposome-based scintillation counting assay", "outline": "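Liposomes reconstituted with QseC were loaded with tritiated norepinephrine (5 μM) by freeze-thaw in liquid N2 and held 10 min at room temperature, so unbound signal could diffuse out. They were pelleted at 12,000g for 5 min and counted for tritium. Counts were normalized to liposomes loaded with 5 μM tyrosine. Compound was tested at 5 pM and 5 fM.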"}, "Escherichia coli [3]": {"system": "Escherichia coli", "assay": "Inhibition of epinephrine-induced Escherichia coli Qsec autophosphorylation at 5 pM by liposome-based SDS-PAGE"}, "Escherichia coli [4]": {"system": "Escherichia coli", "assay": "Inhibition of epinephrine-induced Qsec-dependent virulence gene ler expression in Escherichia coli at 5 pM by quantitative real-time PCR", "format": "functional, organism-based"}, "Escherichia coli [5]": {"system": "Escherichia coli", "assay": "Inhibition of AI3-induced Qsec-dependent virulence gene stx2A expression in Escherichia coli at 5 pM by quantitative real-time PCR", "format": "functional, organism-based"}, "Escherichia coli [6]": {"system": "Escherichia coli", "assay": "Inhibition of epinephrine-induced EspA protein secretion in Escherichia coli 8624 at 5 nM by Western blot", "format": "functional, organism-based", "outline": "(§1)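 Secreted proteins in cell-free supernatant were TCA-precipitated and immunoblotted with rabbit polyclonal anti-EspA and anti-EspB, with ECL detection.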"}, "Escherichia coli [7]": {"system": "Escherichia coli", "assay": "Inhibition of epinephrine-induced EspA protein secretion in Escherichia coli 8624 at 5 pM by Western blot", "format": "functional, organism-based", "outline": "as §1"}, "Escherichia coli [8]": {"system": "Escherichia coli", "assay": "Inhibition of Escherichia coli attaching-effacing lesions formation in infected human HeLa cells at 5 pM by FAS test", "format": "functional, organism-based", "outline": "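HeLa monolayers on glass coverslips were infected with a 1:100 dilution of overnight LB cultures for 6 h at 37 °C, 5% CO2. Cells were permeabilized with 0.2% Triton X-100 and stained with FITC-phalloidin for actin and propidium iodide for bacteria. Whole fields of ≥6 coverslips per strain were scored for AE lesions by fluorescence microscopy.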"}, "Escherichia coli [9]": {"system": "Escherichia coli", "assay": "Bactericidal activity against Escherichia coli 8624 at 1 uM in presence of epinephrine", "format": "functional, organism-based"}, "Escherichia coli [10]": {"system": "Escherichia coli", "assay": "Antibacterial activity against Escherichia coli infected in New Zealand white rabbit assessed as inhibition of bacterial colonization in ileum at 20 mg/kg pretreated before 3 hrs of bacterial challenge", "format": "functional, organism-based", "parameters": "dose 20 mg/kg"}, "Escherichia coli [11]": {"system": "Escherichia coli", "assay": "Antibacterial activity against Escherichia coli infected in New Zealand white rabbit assessed as inhibition of bacterial colonization in ileum at 20 mg/kg administered 3 hrs post-bacterial challenge", "format": "functional, organism-based", "parameters": "dose 20 mg/kg"}, "Escherichia coli [12]": {"system": "Escherichia coli", "assay": "Antibacterial activity against Escherichia coli infected in New Zealand white rabbit assessed as inhibition of bacterial colonization in cecum at 20 mg/kg administered along with bacterial challenge", "format": "functional, organism-based", "parameters": "dose 20 mg/kg", "conditions": "Caecum"}, "Salmonella typhimurium [13]": {"system": "Salmonella typhimurium", "assay": "Bacteriostatic activity against Salmonella Typhimurium SL1344 at 1 uM", "format": "functional, organism-based", "conditions": "Salmonella enterica subsp. enterica serovar Typhimurium str. SL1344"}, "Salmonella typhimurium [14]": {"system": "Salmonella typhimurium", "assay": "Antibacterial activity against Salmonella Typhimurium SL1344 infected in 129x1/SvJ mouse assessed as reduction of bacterial CFU in liver at 20 mg/kg, po after 48 hrs relative to control", "format": "functional"}, "Salmonella typhimurium [15]": {"system": "Salmonella typhimurium", "assay": "Antibacterial activity against Salmonella Typhimurium SL1344 infected in 129x1/SvJ mouse assessed as reduction of bacterial CFU in spleen at 20 mg/kg, po after 48 hrs relative to control", "format": "functional"}, "Salmonella typhimurium [16]": {"system": "Salmonella typhimurium", "assay": "Inhibition of norepinephrine-induced virulence gene sifA expression in Salmonella Typhimurium at 5 pM", "format": "functional, organism-based", "conditions": "Salmonella enterica subsp. enterica serovar Typhimurium"}, "[17]": {"system": "Francisella tularensis subsp. tularensis SCHU S4", "assay": "Antibacterial activity against Francisella tularensis SCHU S4 infected in mouse J774 cells assessed as reduction in bacterial CFU at 5 nM relative to control", "format": "functional"}, "[18]": {"assay": "AUC in CD1 mouse at 20 mg/kg, po", "format": "ADME, organism-based", "parameters": "dose 20 mg/kg, route oral", "conditions": "plasma", "outline": "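Terminal cardiac bleeds were taken in groups of three at set times. Plasma was acetonitrile-precipitated with internal standard and analysed by LC/MS/MS against a spiked-plasma standard curve. Parameters came from noncompartmental analysis.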"}, "[19]": {"assay": "Oral bioavailability in CD1 mouse at 20 mg/kg", "format": "ADME, organism-based", "conditions": "in vivo", "outline": "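Female CD-1 mice received 20 mg/kg either as an i.v. bolus or by oral gavage, in the same DMSO/PEG400/Tween 80/bicarbonate pH 9 vehicle. Plasma levels were measured by LC/MS/MS. Bioavailability = AUCoral/AUCiv × Doseiv/Doseoral, using noncompartmental AUCs.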"}, "[20]": {"system": "Francisella tularensis subsp. tularensis SCHU S4", "assay": "Inhibition of virulence gene mip expression in Francisella tularensis SCHU S4 at 5 pM by quantitative real-time PCR", "format": "functional, organism-based"}, "Mus musculus [21]": {"system": "Mus musculus", "assay": "Toxicity in CD1 mouse assessed as change in lung weight at 20 mg/kg, po administered daily once for 5 days measured 3 days after final dose", "format": "organism-based", "parameters": "dose 20 mg/kg, route oral", "conditions": "in vivo, 72 h", "outline": "(§2)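 Female CD-1 mice (~22 g), three per group, given 20 mg/kg by oral gavage once daily for 5 days. Vehicle-only mice served as controls. Animals were weighed and observed daily. Three days after the last dose they were weighed and sacrificed. Blood was taken for chemistry and complete blood counts, and organs were weighed.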"}, "Mus musculus [22]": {"system": "Mus musculus", "assay": "Toxicity in CD1 mouse assessed as change in spleen weight at 20 mg/kg, po administered daily once for 5 days measured 3 days after final dose", "format": "organism-based", "parameters": "dose 20 mg/kg, route oral", "conditions": "in vivo, 72 h", "outline": "as §2"}, "Mus musculus [23]": {"system": "Mus musculus", "assay": "Toxicity in CD1 mouse assessed as change in body weight at 20 mg/kg, po administered daily once for 5 days measured 3 days after final dose", "format": "organism-based", "parameters": "dose 20 mg/kg, route oral", "conditions": "in vivo, 72 h", "outline": "as §2"}, "Mus musculus [24]": {"system": "Mus musculus", "assay": "Toxicity in CD1 mouse assessed as triglyceride levels at 20 mg/kg, po administered daily once for 5 days measured 3 days after final dose", "format": "organism-based", "parameters": "dose 20 mg/kg, route oral", "conditions": "in vivo, 72 h", "outline": "as §2"}, "Mus musculus [25]": {"system": "Mus musculus", "assay": "Toxicity in CD1 mouse assessed as glucose levels at 20 mg/kg, po administered daily once for 5 days measured 3 days after final dose", "format": "organism-based", "parameters": "dose 20 mg/kg, route oral", "conditions": "in vivo, 72 h", "outline": "as §2"}, "Mus musculus [26]": {"system": "Mus musculus", "assay": "Toxicity in CD1 mouse assessed as creatinine levels at 20 mg/kg, po administered daily once for 5 days measured 3 days after final dose", "format": "organism-based", "parameters": "dose 20 mg/kg, route oral", "conditions": "in vivo, 72 h", "outline": "as §2"}, "Mus musculus [27]": {"system": "Mus musculus", "assay": "Toxicity in CD1 mouse assessed as lymphocyte counts at 20 mg/kg, po administered daily once for 5 days measured 3 days after final dose", "format": "organism-based", "parameters": "dose 20 mg/kg, route oral", "conditions": "in vivo, 72 h", "outline": "as §2"}, "Mus musculus [28]": {"system": "Mus musculus", "assay": "Toxicity in CD1 mouse assessed as monocyte counts at 20 mg/kg, po administered daily once for 5 days measured 3 days after final dose", "format": "organism-based", "parameters": "dose 20 mg/kg, route oral", "conditions": "in vivo, 72 h", "outline": "as §2"}, "Mus musculus [29]": {"system": "Mus musculus", "assay": "Toxicity in CD1 mouse assessed as RBC counts at 20 mg/kg, po administered daily once for 5 days measured 3 days after final dose", "format": "organism-based", "parameters": "dose 20 mg/kg, route oral", "conditions": "in vivo, 72 h"}, "Mus musculus [30]": {"system": "Mus musculus", "assay": "Toxicity in CD1 mouse assessed as mean corpuscular volume at 20 mg/kg, po administered daily once for 5 days measured 3 days after final dose", "format": "organism-based", "parameters": "dose 20 mg/kg, route oral", "conditions": "in vivo, 72 h", "outline": "as §2"}, "Mus musculus [31]": {"system": "Mus musculus", "assay": "Toxicity in CD1 mouse assessed as red cell distribution width at 20 mg/kg, po administered daily once for 5 days measured 3 days after final dose", "format": "organism-based", "parameters": "dose 20 mg/kg, route oral", "conditions": "in vivo, 72 h", "outline": "as §2"}, "Mus musculus [32]": {"system": "Mus musculus", "assay": "Toxicity in CD1 mouse assessed as platelet count at 20 mg/kg, po administered daily once for 5 days measured 3 days after final dose", "format": "organism-based", "parameters": "dose 20 mg/kg, route oral", "conditions": "in vivo, 72 h", "outline": "as §2"}}, "note": "The source made the active and inactive calls. No cut-off for these calls is given here.", "data": [{"smiles": "O=S(=O)(Nc1ccccc1)c1ccc(NC(=S)Nc2ccccc2)cc1", "values": [{"measurement": "Activity", "setting": "[1]", "result": "inactive"}, {"measurement": "Activity", "setting": "Escherichia coli [2]", "result": "Active"}, {"measurement": "Activity", "setting": "Escherichia coli [3]", "result": "inactive"}, {"measurement": "Activity", "setting": "Escherichia coli [4]", "result": "Active"}, {"measurement": "Activity", "setting": "Escherichia coli [5]", "result": "Active"}, {"measurement": "Activity", "setting": "Escherichia coli [6]", "result": "Active"}, {"measurement": "Activity", "setting": "Escherichia coli [7]", "result": "Active"}, {"measurement": "Activity", "setting": "Escherichia coli [8]", "result": "Active"}, {"measurement": "Activity", "setting": "Escherichia coli [9]", "result": "inactive"}, {"measurement": "Activity", "setting": "Escherichia coli [10]", "result": "inactive"}, {"measurement": "Activity", "setting": "Escherichia coli [11]", "result": "inactive"}, {"measurement": "Activity", "setting": "Escherichia coli [12]", "result": "inactive"}, {"measurement": "Activity", "setting": "Salmonella typhimurium [13]", "result": "inactive"}, {"measurement": "fold change (FC)", "setting": "Salmonella typhimurium [14]", "result": 10}, {"measurement": "fold change (FC)", "setting": "Salmonella typhimurium [15]", "result": 10}, {"measurement": "Activity", "setting": "Salmonella typhimurium [16]", "result": "Active"}, {"measurement": "fold change (FC)", "setting": "[17]", "result": 10}, {"measurement": "AUC", "setting": "[18]", "result": 3470, "unit": "ng·h/mL"}, {"measurement": "bioavailability", "setting": "[19]", "result": 69.3, "unit": "%"}, {"measurement": "Activity", "setting": "[20]", "result": "Active"}, {"measurement": "Activity", "setting": "Mus musculus [21]", "result": "Non-toxic"}, {"measurement": "Activity", "setting": "Mus musculus [22]", "result": "Non-toxic"}, {"measurement": "Activity", "setting": "Mus musculus [23]", "result": "Non-toxic"}, {"measurement": "Activity", "setting": "Mus musculus [24]", "result": 99.3, "unit": "mg/dL"}, {"measurement": "Activity", "setting": "Mus musculus [25]", "result": 287, "unit": "mg/dL"}, {"measurement": "Activity", "setting": "Mus musculus [26]", "result": 0.2, "unit": "mg/dL"}, {"measurement": "Activity", "setting": "Mus musculus [27]", "result": 82, "unit": "%"}, {"measurement": "Activity", "setting": "Mus musculus [28]", "result": 8.1, "unit": "%"}, {"measurement": "Activity", "setting": "Mus musculus [29]", "result": 7.4, "unit": "M/uL"}, {"measurement": "Activity", "setting": "Mus musculus [30]", "result": 51.7, "unit": "fL"}, {"measurement": "Activity", "setting": "Mus musculus [31]", "result": 17.6, "unit": "%"}, {"measurement": "Activity", "setting": "Mus musculus [32]", "result": 1075, "unit": "K/uL"}]}]}
